Common to all, as to type: ADME
Settings in all cases: cattle, isolated protein; call rule not given here

Series [1] has as its target T1, Albumin (Bos taurus, UniProt P02769). The series is described as follows: Binding affinity to bovine serum albumin assessed as hyperchromicity in absorption spectra up to 20 uM after 5 mins by UV-visible spectroscopic analysis relative to control. Summed up: (§1)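 UV-visible absorption titration of 10 µM BSA in 0.1 M phosphate buffer pH 7.4 with increasing compound, 0–20 µM. Compounds diluted from DMSO stocks into buffer. Spectra recorded 200–800 nm in a 1 cm quartz cell at 300 K after 5 min equilibration. The BSA band is at 279 nm; changes are compared with BSA alone.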

Series [2] addresses T1, Albumin. Put plainly: Binding affinity to bovine serum albumin assessed as enhancement in emission spectra up to 20 uM by fluorescence spectroscopic analysis relative to control. In a few lines: (§2)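 Fluorescence titration of 10 µM BSA in 0.1 M phosphate buffer pH 7.4 with compound at 0–20 µM, diluted from DMSO stocks. Excitation 280 nm, slit 10 nm, 1 cm quartz cell, 300 K. Changes in the 350 nm Trp emission, new bands near 370–373 nm and isoemissive points are read against BSA alone.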

The target of series [3] is T1, Albumin. The series is described as follows: Binding affinity to bovine serum albumin assessed as red shift in emission intensity up to 20 uM by fluorescence spectroscopic analysis relative to control. Summed up: as §2
In series [4] the target is T1, Albumin. Put plainly: Binding affinity to bovine serum albumin assessed as isoemissive point up to 20 uM by fluorescence spectroscopic analysis relative to control. Summed up: as §2
Series [5] addresses T1, Albumin. Put plainly: Binding affinity to bovine serum albumin assessed as binding constant in absorption spectra by Benesie-Hildebrand plot analysis. Summed up: (§3)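 BSA, 10 µM, in 0.1 M phosphate buffer pH 7.4, titrated with compound (0–20 µM per the figure; diluted from 10⁻³ mol L⁻¹ DMSO stocks). Run at 300 K in a 1 cm quartz cell. UV spectra taken 200–800 nm after 5 min equilibration; fluorescence excited at 280 nm, emission 351 nm, slit 10 nm. K is the intercept/slope ratio of a linear fit of 1/(A₀−A) or 1/(F₀−F) vs 1/[compound].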

The target of series [6] is T1, Albumin. Put plainly: Binding affinity to bovine serum albumin assessed as binding constant in emission spectra by Benesie-Hildebrand plot analysis. Summed up: as §3
For series [7], the target named is T1, Albumin. Put plainly: Binding affinity to bovine serum albumin assessed as change in hyperchromicity in absorption spectra up to 20 uM after 5 mins by UV-visible spectroscopic analysis relative to control. Summed up:
as §1

Series [8] concerns the target T1, Albumin. Put plainly: Binding affinity to bovine serum albumin up to 20 uM after 5 mins by fluorescence spectroscopic analysis. Summed up: as §2

T1 sequence (P02769 whole entry): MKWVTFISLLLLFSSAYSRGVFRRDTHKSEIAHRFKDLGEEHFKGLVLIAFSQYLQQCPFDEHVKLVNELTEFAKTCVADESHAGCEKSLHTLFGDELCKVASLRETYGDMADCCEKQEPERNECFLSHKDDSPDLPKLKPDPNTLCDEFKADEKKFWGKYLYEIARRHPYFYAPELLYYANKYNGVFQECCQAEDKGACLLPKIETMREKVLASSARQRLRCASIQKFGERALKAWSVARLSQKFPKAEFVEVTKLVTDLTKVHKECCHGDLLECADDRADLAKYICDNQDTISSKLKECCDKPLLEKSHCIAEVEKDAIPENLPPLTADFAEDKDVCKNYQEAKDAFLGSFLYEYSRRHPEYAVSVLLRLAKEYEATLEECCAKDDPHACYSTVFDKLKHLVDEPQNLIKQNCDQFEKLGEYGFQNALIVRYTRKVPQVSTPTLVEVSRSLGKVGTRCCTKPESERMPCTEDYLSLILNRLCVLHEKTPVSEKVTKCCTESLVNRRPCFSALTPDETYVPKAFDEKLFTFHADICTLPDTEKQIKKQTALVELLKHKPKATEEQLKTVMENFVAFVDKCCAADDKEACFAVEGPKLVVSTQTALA

As to `c1ccc(CNc2nc(Nc3ccc(-c4nc5ccccc5[nH]4)cc3)nc(N3CCOCC3)n2)cc1`, the Activity on Albumin [1] turned out to be 88.44%; on Albumin [2], 42.06%; on Albumin [3], 24 nm; on Albumin [4], 352 nm. Also, the K is given as 1.2 ×10⁴ /M at Albumin [5] and 1.8 ×10⁵ /M at Albumin [6].

For the molecule `CN1CCN(c2nc(Nc3ccc(-c4nc5ccccc5[nH]4)cc3)nc(N3CCOCC3)n2)CC1`, the Activity on Albumin [1] is 75.98%; at Albumin [2] it was 77.53%; at Albumin [3], 22 nm; at Albumin [4] it was 339 nm. Further, the K on Albumin [5] is 8.5 ×10⁴ /M; at Albumin [6] it was 2.6 ×10⁴ /M.

In the case of `c1csc(-c2nc(Nc3ccc(-c4nc5ccccc5[nH]4)cc3)nc(N3CCOCC3)n2)c1`, the Activity entry at Albumin [7] and on Albumin [8] was “Not Active” each time.

Regarding `NNc1nc(Nc2ccc(-c3nc4ccccc4[nH]3)cc2)nc(N2CCOCC2)n1`, the Activity entry at Albumin [7] and at Albumin [8] was “Not Active” throughout.

Regarding `c1ccc2[nH]c(-c3ccc(Nc4nc(NCCN5CCOCC5)nc(N5CCOCC5)n4)cc3)nc2c1`, the Activity at Albumin [1] worked out at 85.95%; on Albumin [2], 57.22%; on Albumin [3], 23 nm; at Albumin [4], 345 nm. Also, the K at Albumin [5] amounted to 8.4 ×10⁴ /M; at Albumin [6], 5.7 ×10⁴ /M.

For the molecule `c1ccc2[nH]c(-c3ccc(Nc4nc(N5CCCC5)nc(N5CCOCC5)n4)cc3)nc2c1`, the Activity on Albumin [1] stood at 65.29%; on Albumin [2], 68.99%; on Albumin [3] it was 22 nm; on Albumin [4] it was 341 nm. The K was 1 ×10⁵ /M at Albumin [5] and 5.4 ×10⁴ /M on Albumin [6].

With `OCCNc1nc(Nc2ccc(-c3nc4ccccc4[nH]3)cc2)nc(N2CCOCC2)n1`, the Activity at Albumin [1] stood at 90.6%; on Albumin [2], 71.82%; at Albumin [3] it was 23 nm; at Albumin [4] it was 340 nm. Besides, the K is 9.5 ×10⁴ /M at Albumin [5] and 8 ×10⁴ /M on Albumin [6].

As to `c1coc(-c2nc(Nc3ccc(-c4nc5ccccc5[nH]4)cc3)nc(N3CCOCC3)n2)c1`, the Activity entry on Albumin [7] and on Albumin [8] was “Not Active” throughout.

Take `c1ccc2[nH]c(-c3ccc(Nc4nc(NC5CCCCC5)nc(N5CCOCC5)n4)cc3)nc2c1`: the Activity at Albumin [1] was 85.87%; on Albumin [2] it was 23.12%; at Albumin [3], 17 nm; at Albumin [4], 349 nm. Besides, the K on Albumin [5] is 1 ×10⁵ /M; on Albumin [6], 1.6 ×10⁵ /M.

In the case of `c1ccc2[nH]c(-c3ccc(Nc4nc(N5CCOCC5)nc(N5CCOCC5)n4)cc3)nc2c1`, the Activity on Albumin [1] is listed as 72.93%; at Albumin [2], 63.43%; on Albumin [3], 24 nm; at Albumin [4], 350 nm. Also, the K came to 7 ×10⁴ /M on Albumin [5] and 6.9 ×10⁴ /M on Albumin [6].

For the molecule `FC(F)(F)c1ccc(-c2nc(Nc3ccc(-c4nc5ccccc5[nH]4)cc3)nc(N3CCOCC3)n2)cc1`, the Activity result at Albumin [7] and on Albumin [8] was “Not Active” throughout.

Take `NCCNc1nc(Nc2ccc(-c3nc4ccccc4[nH]3)cc2)nc(N2CCOCC2)n1`: the Activity is 70.53% at Albumin [1], 69.01% at Albumin [2], 22 nm on Albumin [3] and 347 nm on Albumin [4]. Besides, the K is on record as 6.3 ×10⁴ /M on Albumin [5] and 1.3 ×10⁵ /M on Albumin [6].

`OCCN1CCN(c2nc(Nc3ccc(-c4nc5ccccc5[nH]4)cc3)nc(N3CCOCC3)n2)CC1`: the Activity is given as 68.72% on Albumin [1], 73.21% on Albumin [2], 25 nm at Albumin [3] and 343 nm on Albumin [4]. Moreover, the K on Albumin [5] amounted to 1.2 ×10⁵ /M; at Albumin [6], 5.4 ×10⁴ /M.

Source of the values: ChEMBL document CHEMBL3808334, “Synthesis and in vitro evaluation of novel triazine analogues as anticancer agents and their interaction studies with bovine serum albumin” (Eur J Med Chem, 2016).
